Hits are enriched below; roughly 1.8% of the tested compounds scored in any of these assays.
TCR-CD3 inh = inhibitors of human TCR-CD3 interaction, primary screen, biochemical, fluorescence, TAMRA-labeled TCR probe; T-cell receptor (TCR); inhibition, % at 9.4 µM; 360,000 tested, 0.37% active; in the data active = inhibition above about 19%;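 note: recombinant mutant TCR 2C K166C tagged with TAMRA read by polarization; 0% = receptor in buffer alone and 100% = receptor with positive control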
HTRA1 inh = HTRA1 serine protease inhibitors, primary screen, biochemical, fluorescence polarization, HTS; 340,000 tested, 0.5% active; recombinant HTRA1, FP-rhodamine activity-based probe; AID 504803, 2011; Q92743; inhibition, % at 5.96 µM; in the data active = inhibition above about 36%;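 note: 0% = enzyme with DMSO and 100% = wells lacking enzyme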
DDE Tn7 FP inh = inhibitors of Tn7 peptide binding to fibrin DD(E), primary screen, biochemical, fluorescence polarization, human fibrin, Tn7 probe; AID 720508, 2013; 370,000 tested, 0.13% active; FP displacement of FITC-Tn7 peptide from fibrin DD(E); 0% = median of compound wells per plate; Fibrinogen beta chain (Homo sapiens), P02675; inhibition, % at 8.3 µM;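 active = inhibition above the mean of compounds falling within the control limits plus 3 SD of them, cut at about 14% in these data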;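 note: 0% = plate median of compound wells and 100% = 10 µM Aha-Tn7 peptide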
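Test system: human clot-derived fibrin DD(E) complex / Quantity: 2 µM final DD(E) protein / Incubation: 10 min plus 3 h, room temperature / Measured by: fluorescence polarization / Benchmarks: high control of 10 µM Aha-Tn7 peptide / Replicates: singlicate testing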
ABHD4 inh = ABHD4 inhibitors, primary screen, biochemical, fluorescence polarization, mouse; 370,000 tested, 0.54% active; inhibition, % at 8.92 µM; purified mABHD4, FP-Rh probe fluorescence polarization;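 active = inhibition exceeding the mean over every tested compound plus 3 SD, cut at about 30% in these data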;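 note: 0% = plate median of compound wells and 100% = S159A mutant with DMSO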
Target sequence (Q8VD66 whole entry, looked up): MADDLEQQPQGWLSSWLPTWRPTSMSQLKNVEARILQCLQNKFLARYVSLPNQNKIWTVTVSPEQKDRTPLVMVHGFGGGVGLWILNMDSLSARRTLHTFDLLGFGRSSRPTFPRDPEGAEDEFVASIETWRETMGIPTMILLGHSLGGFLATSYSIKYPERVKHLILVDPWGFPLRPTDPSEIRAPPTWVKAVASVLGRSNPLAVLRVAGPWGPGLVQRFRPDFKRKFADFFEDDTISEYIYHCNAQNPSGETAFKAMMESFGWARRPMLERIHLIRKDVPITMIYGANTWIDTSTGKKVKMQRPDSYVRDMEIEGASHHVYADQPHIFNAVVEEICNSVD
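assay system = mABHD4 protein | compound dosing = single nominal dose of 8.92 µM, 0.89% DMSO final | read-out basis = percent inhibition of probe binding, normalized to plate controls | schedule = Enzyme–compound pre-incubation 45 min, then probe 60 min, both 25 °C | detection = fluorescence polarization, excitation 525 nm, emission 598 nm, BODIPY TMR filters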
DDE Tn6 FP inh = inhibitors of Tn6 peptide binding to fibrin DD(E), primary screen, biochemical, fluorescence polarization, human fibrin, Tn6 probe. Fibrinogen beta chain (Homo sapiens), P02675. Fibrin DD(E) TRITC-Tn6 fluorescence polarization displacement. inhibition, % at 8.3 µM. 370,000 tested, 0.21% active. AID 720509, 2013;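 active = inhibition above a per-campaign cutoff: mean of compounds within control limits plus 3 SD, cut at about 15% in these data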;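 note: 0% = median of all compound wells on the plate and 100% = blocking peptide control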
SIAE primary = human SIAE inhibitors, primary screen, biochemical, fluorescence polarization, FP-Rh probe, 1536-well HTS; Sialate O-acetylesterase (Homo sapiens), Q9HAT2; SIAE FP-Rh probe binding; inhibition, % at 9.66 µM; 370,000 tested, 0.69% active; AID 1053197, 2014;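 active = inhibition above a cutoff: mean of compounds within the control limits plus 3 SD of those, cut at about 17% in these data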;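 note: 0% = plate median of compound wells and 100% = probe without SIAE protein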
* marks the source's active call; other numbers are inactive results; nt = no result given.

SMILES	TCR-CD3 inh	HTRA1 inh	DDE Tn7 FP inh	ABHD4 inh	DDE Tn6 FP inh	SIAE primary
CN(C)c1ccc(-c2nc3ncc(Cl)cc3[nH]2)cc1	nt	nt	4	11	-11	-2
Cc1cccc(Oc2coc3cc(OC(=O)c4cccs4)ccc3c2=O)c1	-6	69*	-1	-11	-3	-14
COC(=O)C1=C(C)N(Cc2ccccc2C(F)(F)F)C(=NCc2ccc(C(F)(F)F)cc2)NC1c1ccccc1 (stereo not drawn)	-3	nt	1	14	1	-5
CCOC(=O)Nc1ccc2c(c1)C(=NNC(=S)NC)c1ccccc1-2	0	-56	15*	-8	2	15
CC(C)=CC(=O)NCC1CCN(C(=O)C(=O)c2cc3ccccc3o2)CC1	0	nt	-7	4	-2	0
COC1=C(Br)C(=O)c2nc(C)ccc2C1=O	19*	16	-1	21	-6	-7
O=C(COC(=O)CCCN1C(=O)c2ccccc2C1=O)Nc1ncc(Cl)cc1Cl	2	4	15*	6	-2	-2
CN(C)C(=O)NCCCC#Cc1ccccc1	nt	nt	2	-2	-3	-4
O=C1C(C2=C(O)c3ccccc3C2=O)=Nc2ccccc21	-3	22	6	40*	6	10
O=C(NCc1ccccc1)[C@@H]1CCCN1C(=O)[C@H]1CCCN1C(=O)c1ccc(F)c(C(F)(F)F)c1	-1	nt	-6	-2	-10	6
S=C1Cc2ccccc2N1	7	24	-7	34*	-16	6
O=C(Cc1cccc2ccccc12)Nc1ccc(-c2cc3ccccc3oc2=O)cc1	38*	-11	-1	-32	4	-21
CCn1c(COc2ccccc2)nnc1SCC(=O)Nc1ccc(Oc2ccccc2)cc1	nt	nt	-8	-5	6	-7
C/C(CC(=O)Nc1ccc(Cl)c(C(F)(F)F)c1)=N\NC(=O)c1cc2ccccc2cc1O	-4	22	-6	14	-2	40*
C/C(=N\NC(=O)c1cc(O)cc(O)c1)c1ccc(NC(=O)Cc2ccccc2)cc1	41*	23	-1	28	-13	24*
CC1=[N+](C)c2c(ccc3cccnc23)C1(C)C	-40	-91	-9	-158	153*	-179
C#CCNC(=O)C[C@H]1C[C@@]2(C(=O)OC)C(=C[C@H](COCc3ccccc3)O[C@@H]2C)N(Cc2ccc3c(c2)OCO3)C1=O	-1	nt	-3	6	10	8
CCOc1cc(CNc2ccc(O)cc2)cc(Br)c1OCc1ccccc1F	nt	44*	nt	nt	nt	nt
CCc1[nH]nc2c1C(c1cccc(OC(=O)N3CCOCC3)c1)C(C#N)=C(N)O2 (stereo not drawn)	7	2	1	0	-6	25*
COc1ccc(OC)c(/C=N/NC(=O)CCc2c(C)n[nH]c2C)c1	6	-2	3	-8	2	-5
C[C@@H]1COc2cccc(N3CCCC3)c2S(=O)(=O)N1	-3	nt	-2	-5	-1	4
O=C(CSc1nnc(-c2ccc(Cl)cc2)n1Cc1ccco1)Nc1ccc(S(=O)(=O)Nc2nccs2)cc1	nt	nt	-4	-34	6	-28
COC(=O)[C@]12C[C@H](CC(=O)NCC3CCCCC3)C(=O)N(Cc3ccc(Cl)cc3Cl)C1=C[C@H](C(C)C)O[C@@H]2C1CC1	nt	nt	7	-10	4	-4
O=C(N/N=C\c1cn(-c2ccccc2)nc1-c1ccccc1)c1ccc(Br)o1	1	11	0	-22	-7	-75
Cc1nc2sccn2c1P(c1c(C)nc2sccn12)c1c(C)nc2sccn12	3	2	-5	-12	6	17*
COc1ccc(CNC(=O)C[C@H]2C[C@H](C(=O)N3CCCCC3)[C@@]3(C)c4[nH]c5cc(CCC(=O)N(C)C)ccc5c4CCN3C2=O)cc1OC	0	5	7	3	16*	2
Nc1cc(Cl)nc(N/N=C/c2ccccc2[N+](=O)[O-])n1	2	3	-2	2	-4	18*
